High-throughput results as filed in PubChem BioAssay.
A selection: hits, their analogues and other compounds. The true share with any hit is near 4.1%.
MrgX1 ag: activates human MrgX1 receptor signaling. AID 588627. MrgX1-HEK293 cells, Fluo-4 calcium fluorescence, agonist mode; active compounds read high. actives 0.44% (n = 310,000). Q96LB2. B-score at 10 µM;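 active = calcium response B-score plate-corrected fluorescence ratio at least 3 library SD, with starting fluorescence B-score inside 5 SD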
Target sequence (Q96LB2 whole entry, looked up): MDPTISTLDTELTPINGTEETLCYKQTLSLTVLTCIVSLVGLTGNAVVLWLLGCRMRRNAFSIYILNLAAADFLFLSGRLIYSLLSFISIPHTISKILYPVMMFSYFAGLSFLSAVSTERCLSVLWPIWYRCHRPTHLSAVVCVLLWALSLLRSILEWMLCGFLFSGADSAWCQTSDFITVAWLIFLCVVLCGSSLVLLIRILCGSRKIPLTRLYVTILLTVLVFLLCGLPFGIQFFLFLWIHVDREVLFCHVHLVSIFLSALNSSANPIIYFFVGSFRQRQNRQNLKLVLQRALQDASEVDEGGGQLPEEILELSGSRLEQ
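Material – MrgX1-expressing HEK293 cells · Input – 15,000 cells seeded per well · Dosing – compound as first of three additions · Times – overnight seeding, then 1 h dark dye loading · Measured by – kinetic Fluo-4 NW fluorescence of intracellular calcium · Read-out – B-scored fluorescence response ratio · Benchmarks – positive and negative control wells on each plate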
RGS4 pot: potentiators or activators of RGS4. AID 463111. B-score at 10 µM. HEK293 M3R/inducible RGS4, carbachol calcium flux Fluo4; active compounds read low. actives 0.92% (n = 310,000);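 active = B-score of the integrated calcium signal more than 4 SD below the library mean, with starting fluorescence not abnormally high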;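 note: negative B-score means reduced calcium response which marks RGS4 activation or potentiation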
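Material: M3R-expressing HEK293 line, RGS4 induced by doxycycline | Schedule: Overnight RGS4 induction, 30 min dye load 37 °C, 20 min compound RT | Measured by: Fluo4 fluorescence kinetic imaging of calcium | Read-out: Integrated calcium ratio converted to B score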
MrgX1 PAM: human MrgX1 positive allosteric modulation, primary screen; Q96LB2; MrgX1-HEK293, Fluo-4 calcium flux, FDSS; active compounds read high; actives 0.63% (n = 310,000); B-score at 10 µM; AID 588675;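 active = plate-corrected calcium response at least 3 library SD above typical, normal starting fluorescence, not activating the receptor alone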;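 note: compound read alongside a low EC10 to EC30 dose of BAM8-22 agonist; peak minus trough fluorescence over baseline measured at the second addition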
MrgX1 antag: human MrgX1 receptor antagonism, primary screen | Q96LB2 | MRGX1-HEK293 calcium flux, Fluo-4, BAM8-22 antagonism; active compounds read low | B-score at 10 µM | actives 1.3% (n = 310,000);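 active = calcium-response B-score plate-corrected more than 3 library SD below zero, starting fluorescence within 5 deviations, no agonist response on first addition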;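 note: peak minus trough fluorescence over baseline after final BAM8-22 challenge near maximal dose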
Kir21 inh: blocks the mouse Kir2.1 inward-rectifier potassium channel; HEK293-Kir2.1, FluxOR thallium flux fluorescence; active compounds read low; B-score at 10 µM; actives 0.85% (n = 310,000); AID 1672;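 active = fluorescence ratio B-score at or below minus 3 SD of library scores, with starting-brightness B-score within 2 SD, cut at about -4.2 in these data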;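 note: channel flux triggered by added potassium and thallium sulfate stimulus; B-score of peak minus minimum fluorescence over baseline after thallium stimulus; more negative B-score means stronger Kir2.1 block with less thallium influx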
RGS4 inh: human RGS4 inhibition. P49798. HEK293 M3R/RGS4 inducible, Fluo-4 calcium flux; active compounds read high; triggered by carbachol at its EC20. B-score at 10 µM. actives 0.45% (n = 310,000). AID 463165;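 active = B-score, a plate-corrected calcium signal, over three deviations above library mean, with baseline fluorescence within five deviations of library mean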;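 note: RGS4 expression induced by doxycycline in cells with stable M3 receptor; B-score is computed from the integrated fluorescence ratio over baseline after carbachol; higher B-score means a larger calcium signal and so more RGS4 inhibition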
Target sequence (P49798 whole entry, looked up): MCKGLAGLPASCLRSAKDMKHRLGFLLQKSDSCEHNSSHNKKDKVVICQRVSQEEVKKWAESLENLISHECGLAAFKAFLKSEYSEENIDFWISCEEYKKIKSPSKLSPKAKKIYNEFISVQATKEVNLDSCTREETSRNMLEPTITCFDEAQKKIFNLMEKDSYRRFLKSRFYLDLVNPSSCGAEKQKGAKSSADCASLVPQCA
MrgX1 ag confirm: reconfirmed activator of human MrgX1 receptor signaling; shares compounds with MrgX1 ag; MrgX1-HEK293, Fluo-4 calcium fluorescence, FDSS; activation, % at 10 µM; actives 78% (n = 600);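 active = calcium signal rise, corrected for plate position, at least 3 library SD high, with starting brightness within 5 such deviations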
HEK293 Ca flux: counter-screen for MrgX1 antagonists: effect in parental HEK293 cells; actives 2% (n = 4,000); Fluo-4 calcium fluorescence, FDSS; fluorescence ratio F(max-min)/F0 at 10 µM; shares compounds with MrgX1 antag; AID 624111;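 active = duplicate-averaged calcium fluorescence ratio at least three times the standard deviation of buffer wells, a nonspecific response in parental cells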
HEK293 Ca counter: counter-screen for MrgX1 allosteric activators: effect in parental HEK293 cells; actives 0.4% (n = 4,000); AID 624114; fluorescence ratio F(max-min)/F0 at 10 µM; parental HEK293 calcium flux, Fluo-4 fluorescence ratio; active compounds read high; shares compounds with MrgX1 antag;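 active = calcium fluorescence ratio, averaged over duplicates, at least 3 SD of the buffer-well ratio, meaning a nonspecific response in receptor-free cells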;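 note: untransfected parental HEK293 lacking MrgX1 used as counterscreen for MrgX1 allosteric activators; fluorescence change taken during the second addition on a kinetic imager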
HEK293 Ca cntr2: activity in parental HEK293 cells lacking MrgX1 receptor; fluorescence ratio F(max-min)/F0 at 10 µM; Fluo-4 calcium fluorescence (FDSS); active compounds read high; shares compounds with MrgX1 antag; actives 8.7% (n = 4,000);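 active = calcium fluorescence ratio at least three times the spread of buffer wells, meaning a non-specific response in parental cells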
Large screens that a line does not name were inactive (follow-up assays come after a bar, where shown).

CC1CCc2nn(CC(=O)NCCN3CCOCC3)cc2C1 (centres undefined)	none
c1ccc2c(c1)CNc1ccccc1C2	MrgX1 ag 30 | MrgX1 ag confirm 224% | HEK293 Ca flux inactive | HEK293 Ca counter inactive | HEK293 Ca cntr2 inactive
N=C1/C(=C\c2ccc(SCc3ccco3)o2)C(=O)N=C2SC=NN12	MrgX1 ag 90 | MrgX1 ag confirm 267% | HEK293 Ca flux inactive | HEK293 Ca counter inactive | HEK293 Ca cntr2 47
CS(=O)(=O)c1nc(-c2ccccc2)cc(C(F)(F)F)n1	MrgX1 ag 38 | MrgX1 ag confirm 184% | HEK293 Ca flux inactive | HEK293 Ca counter inactive | HEK293 Ca cntr2 inactive
C=CCN=c1scc(-c2ccc(F)cc2)n1/N=C/c1ccccn1	none
Cc1cc(-c2nn(-c3ccccc3F)cc2CN2CCN(c3ccncc3)CC2)c(C)s1	MrgX1 ag 56, Kir21 inh -4.5 | MrgX1 ag confirm 268% | HEK293 Ca flux inactive | HEK293 Ca counter inactive | HEK293 Ca cntr2 inactive
COC(=O)CC1=C(C(=O)OC)C(c2ccc3c(c2Cl)OCO3)C(C#N)=C(N)O1 (centres undefined)	MrgX1 ag 41 | MrgX1 ag confirm 172% | HEK293 Ca flux inactive | HEK293 Ca counter inactive | HEK293 Ca cntr2 inactive
COc1ccc(N(CC(=O)Nc2ccc3c(c2)OCO3)S(C)(=O)=O)c(OC)c1	none
CCCCCN1C=CC=C/C1=C\C=C(C#N)C#N	none
O=C(C1CCN(S(=O)(=O)c2ccccc2)CC1)N(CCc1ccccc1)Cc1ccco1	none
Cc1c(NS(=O)(=O)c2cccc(C(=O)O)c2)c(=O)n(-c2ccccc2)n1C	none
Cc1ccc(NS(=O)(=O)c2ccc(C(=O)N3CC(C)CC(C)C3)cc2)cc1 (centres undefined)	MrgX1 ag 28 | MrgX1 ag confirm 151% | HEK293 Ca flux inactive | HEK293 Ca counter inactive | HEK293 Ca cntr2 71
O=C(Nc1ccccc1)Nc1ccc2ccccc2c1	MrgX1 ag 34 | MrgX1 ag confirm inactive | HEK293 Ca flux inactive | HEK293 Ca counter inactive | HEK293 Ca cntr2 inactive
O=C(CCC(=O)N1CCOc2ccc(Cl)cc21)NCCCN1CCN(Cc2ccccc2)CC1	none
CCN1CCN(C(=S)Nc2cccc(Cl)c2)CC1	none
COc1ccc(CCNc2cc(C)nc(N)n2)cc1OC	MrgX1 ag 45 | MrgX1 ag confirm 242% | HEK293 Ca flux inactive | HEK293 Ca counter inactive | HEK293 Ca cntr2 inactive
COc1ccc(OC)c(NC(=O)c2ccc3c(c2)OCO3)c1	none
CCN1CCc2c(sc(NC(=O)c3ccc4ccccc4c3)c2C(N)=O)C1	MrgX1 ag 44 | MrgX1 ag confirm inactive | HEK293 Ca flux inactive | HEK293 Ca counter inactive | HEK293 Ca cntr2 inactive
COc1ccc(N(CC(=O)Nc2ccccc2C)S(=O)(=O)c2ccccc2[N+](=O)[O-])c(OC)c1	none
COCC1CCCCN1Cc1cn[nH]c1-c1ccc2cc(OC)ccc2c1 (centres undefined)	none
Cc1nn(C(C)C(=O)NCCc2ccccc2)c(=O)c2cc3occc3n12 (centres undefined)	none
COc1ccc(S(=O)(=O)N2CCN(C(=O)c3ccc([N+](=O)[O-])o3)CC2)cc1	none
O=C1CCCCCN1Sc1ccccc1	MrgX1 ag 30 | MrgX1 ag confirm 123% | HEK293 Ca flux inactive | HEK293 Ca counter inactive | HEK293 Ca cntr2 inactive
CC(C)=CCCC(C)CN1CCC(O)CC1 (centres undefined)	none
CC(OC(=O)c1cc(Br)ccc1O)C(=O)Nc1ccc(S(=O)(=O)N2CCCC2)cc1 (centres undefined)	none
O=C(Nc1nnc(-c2cccs2)o1)c1cccc(Oc2ccccc2)c1	none (no result: RGS4 pot, Kir21 inh, RGS4 inh)
CCOC(=O)/C(C#N)=C1\C=CN(C)C(C)=N1	none
COc1ccc2[nH]c(C)c(CCNc3ccc(C(F)(F)F)cc3[N+](=O)[O-])c2c1	none
CCN(CC)S(=O)(=O)c1cccc(C(=O)Nc2ccc(Cl)cn2)c1	none
CC(C)Oc1ccc(C(=O)CCN2CCOCC2)cc1	MrgX1 ag 65 | MrgX1 ag confirm inactive | HEK293 Ca flux inactive | HEK293 Ca counter inactive | HEK293 Ca cntr2 inactive
O=C(Nc1ccnn1C1CCN(Cc2cc3ccccc3[nH]2)CC1)C1CCOC1 (centres undefined)	MrgX1 ag 29 | MrgX1 ag confirm 339% | HEK293 Ca flux inactive | HEK293 Ca counter inactive | HEK293 Ca cntr2 73
O=C(NCCN1CCOCC1)c1cn(-c2ccccc2)nc1-c1cccs1	none
COc1cc(-c2cc(OC)c3c(C)oc(C)c3c(=O)c2)ccc1O	MrgX1 ag 30 | MrgX1 ag confirm 175% | HEK293 Ca flux inactive | HEK293 Ca counter inactive | HEK293 Ca cntr2 inactive
CCc1nc2ccccc2n1Cc1ccc(OC)c(OC)c1	MrgX1 ag 41 | MrgX1 ag confirm inactive | HEK293 Ca flux inactive | HEK293 Ca counter inactive | HEK293 Ca cntr2 inactive
O=C(N/N=C/c1cccc([N+](=O)[O-])c1O)C(O)(c1ccccc1)c1ccccc1	MrgX1 ag 66 | MrgX1 ag confirm 116% | HEK293 Ca flux inactive | HEK293 Ca counter inactive | HEK293 Ca cntr2 inactive
O=C(Cn1nc(Cl)nc1Cl)c1ccc2c(c1)OCCO2	MrgX1 ag 53 | MrgX1 ag confirm 194% | HEK293 Ca flux inactive | HEK293 Ca counter inactive | HEK293 Ca cntr2 inactive
COc1ccccc1NC(=O)/C(C#N)=C/c1cccnc1	none
O=S(=O)(c1ccccc1)c1nnn2c1nc(NC1CCN(Cc3ccccc3)CC1)c1ccccc12	MrgX1 ag 60 | MrgX1 ag confirm 274% | HEK293 Ca flux inactive | HEK293 Ca counter inactive | HEK293 Ca cntr2 inactive
O=C(NCCN1CCOCC1)c1ccc(=O)oc1	none
CCCCCCCC1CC(CSC(=N)N)OC1=O (centres undefined)	MrgX1 ag 41 | MrgX1 ag confirm 164% | HEK293 Ca flux inactive | HEK293 Ca counter inactive | HEK293 Ca cntr2 inactive
